Reference: PMC9299185 (Pest Management Science, 2021)
Like-named read-outs stand apart in the source and are kept apart here.

What was measured:
[1] = Honey bee acute contact toxicity and synergism study; format: in vivo, Apis mellifera; conditions: female, Apis mellifera (honey bee), in vivo, topical, honey bee mortality
Outline: (§1)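 OECD 214 acute contact test, modified for the synergist. Mixed-age workers came from the honey super of three queen-right colonies untreated for at least 6 months. Propiconazole was applied at 10 μg/bee. Controls received acetone or propiconazole alone. Mortality was scored at 48 h. Groups were compared by unpaired t-test (P < 0.01), with SEM shown.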

[2] = test system: Apis mellifera worker bees; assay: as above; format: in vivo; conditions: for effect of propiconazole pretreatment on acute contact toxicity: 10 μg/bee propiconazole 1 h prior to insecticide application
Outline: as §1

[3] = target: T1, honey bee CYP9Q3 (Apis mellifera, UniProt A0A7M7LMV1); assay: Fluorescence-based BOMFC probe assay with recombinantly expressed CYP9Q3; format: biochemical; conditions: for Hill slope CYP9Q3: fungicides
T1 sequence (A0A7M7LMV1 1-517): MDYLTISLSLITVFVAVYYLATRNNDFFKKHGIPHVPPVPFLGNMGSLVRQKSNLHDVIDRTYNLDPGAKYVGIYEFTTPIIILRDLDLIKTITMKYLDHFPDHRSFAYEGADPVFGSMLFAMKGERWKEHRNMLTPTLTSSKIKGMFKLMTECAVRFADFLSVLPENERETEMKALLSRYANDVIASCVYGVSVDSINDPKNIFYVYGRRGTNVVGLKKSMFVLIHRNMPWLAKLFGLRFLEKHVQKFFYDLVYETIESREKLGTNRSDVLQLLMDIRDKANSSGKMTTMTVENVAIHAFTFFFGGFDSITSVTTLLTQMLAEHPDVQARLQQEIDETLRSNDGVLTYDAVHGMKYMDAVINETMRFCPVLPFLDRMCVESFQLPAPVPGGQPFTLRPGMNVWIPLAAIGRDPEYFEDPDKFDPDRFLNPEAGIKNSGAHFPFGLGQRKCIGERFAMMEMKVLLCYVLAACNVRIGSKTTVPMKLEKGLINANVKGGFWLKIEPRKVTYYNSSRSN
T1 sequence (A0A8U1CY41 1-694 partner): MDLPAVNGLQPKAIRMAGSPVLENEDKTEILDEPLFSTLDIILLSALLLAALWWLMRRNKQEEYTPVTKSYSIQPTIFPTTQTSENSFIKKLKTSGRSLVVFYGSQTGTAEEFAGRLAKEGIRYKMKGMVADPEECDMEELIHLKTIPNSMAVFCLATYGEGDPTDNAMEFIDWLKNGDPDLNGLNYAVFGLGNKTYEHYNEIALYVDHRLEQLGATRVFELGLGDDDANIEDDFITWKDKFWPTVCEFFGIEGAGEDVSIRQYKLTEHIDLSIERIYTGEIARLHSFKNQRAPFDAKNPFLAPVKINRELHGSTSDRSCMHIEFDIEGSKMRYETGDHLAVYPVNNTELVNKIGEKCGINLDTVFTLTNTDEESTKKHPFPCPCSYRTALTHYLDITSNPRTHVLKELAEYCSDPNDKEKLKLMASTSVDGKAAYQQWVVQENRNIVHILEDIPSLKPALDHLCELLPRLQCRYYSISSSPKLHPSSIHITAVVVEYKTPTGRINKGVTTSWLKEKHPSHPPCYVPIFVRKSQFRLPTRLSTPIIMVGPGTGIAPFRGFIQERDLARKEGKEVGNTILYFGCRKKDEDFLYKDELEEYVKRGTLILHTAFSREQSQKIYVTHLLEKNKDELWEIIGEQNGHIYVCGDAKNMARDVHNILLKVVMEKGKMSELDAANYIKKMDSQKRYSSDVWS

[4] = target: T2, honey bee CYP9Q2 (Apis mellifera, UniProt A0A7M7R6F2); assay: Fluorescence-based BOMFC probe assay with recombinantly expressed CYP9Q2; format: biochemical; conditions: for Hill slope CYP9Q2: fungicides
T2 sequence (A0A7M7R6F2 1-532): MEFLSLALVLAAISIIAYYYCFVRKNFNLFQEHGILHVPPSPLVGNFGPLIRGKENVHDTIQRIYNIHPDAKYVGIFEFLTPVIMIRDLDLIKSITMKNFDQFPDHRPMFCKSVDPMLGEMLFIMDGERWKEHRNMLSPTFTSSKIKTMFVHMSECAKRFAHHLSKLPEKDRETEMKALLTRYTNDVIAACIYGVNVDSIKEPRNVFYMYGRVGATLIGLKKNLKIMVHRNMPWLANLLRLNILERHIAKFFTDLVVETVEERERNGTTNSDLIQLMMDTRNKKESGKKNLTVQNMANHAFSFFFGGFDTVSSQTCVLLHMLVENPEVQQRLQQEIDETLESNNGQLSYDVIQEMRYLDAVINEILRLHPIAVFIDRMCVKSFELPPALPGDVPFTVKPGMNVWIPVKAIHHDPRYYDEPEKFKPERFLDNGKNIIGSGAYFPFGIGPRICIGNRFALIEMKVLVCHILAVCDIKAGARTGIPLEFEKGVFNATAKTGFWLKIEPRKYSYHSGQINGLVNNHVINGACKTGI
T2 sequence (A0A8U1CY41 1-694 partner): T1 sequence (A0A8U1CY41 1-694 partner)

[5] = target: T3, honey bee CYP6AQ1 (Apis mellifera, UniProt F1DPP0); assay: Fluorescence-based BOMFC probe assay with recombinantly expressed CYP6AQ1; format: biochemical; conditions: for inhibition of CYP6AQ1-mediated BOMFC metabolism: 100 μM
T3 sequence (F1DPP0 1-514): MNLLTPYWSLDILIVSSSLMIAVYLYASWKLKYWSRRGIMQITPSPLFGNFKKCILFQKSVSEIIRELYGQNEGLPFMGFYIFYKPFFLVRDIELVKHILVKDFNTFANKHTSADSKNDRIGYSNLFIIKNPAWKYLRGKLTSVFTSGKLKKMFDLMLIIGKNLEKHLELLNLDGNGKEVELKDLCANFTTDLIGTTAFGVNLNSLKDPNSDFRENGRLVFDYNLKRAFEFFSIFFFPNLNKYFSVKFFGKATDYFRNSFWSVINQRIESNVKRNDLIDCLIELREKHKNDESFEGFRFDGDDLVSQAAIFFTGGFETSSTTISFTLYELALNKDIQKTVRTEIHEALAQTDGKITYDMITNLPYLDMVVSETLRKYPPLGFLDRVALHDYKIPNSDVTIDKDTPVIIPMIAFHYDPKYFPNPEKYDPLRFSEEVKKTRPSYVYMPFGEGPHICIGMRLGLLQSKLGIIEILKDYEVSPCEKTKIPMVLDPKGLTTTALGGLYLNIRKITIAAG
T3 sequence (A0A8U1CY41 1-694 partner): T1 sequence (A0A8U1CY41 1-694 partner)

[6] = test system: Drosophila melanogaster Empty × Hsp70 (reference control strain); assay: Drosophila diet overlay bioassay, control strain; format: in vivo; conditions: Empty × Hsp70 adults
Outline: (§2)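 F1 adults came from crossing UAS strains carrying honey bee CYP9Q2 or CYP9Q3, or a control strain lacking the transgene, with a GAL4-Hsp70 driver. Flies were heat-shocked at 37 °C three times for 30 min the day before, then again just before testing. The test compound in acetone was diluted 1:2 in water with 0.1% (w/v) Triton X-100 and spread over artificial diet. Mortality was scored at 48 h. Values came from probit analysis; resistance ratio = transgenic LD50 / control LD50.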

[7] = test system: transgenic Drosophila melanogaster CYP9Q2 × Hsp70; assay: Drosophila diet overlay bioassay, strain expressing honey bee CYP9Q2; format: in vivo; conditions: for LD50 48 h: CYP9Q2 × Hsp70 adults, diet overlay; for RR (resistance ratio): LD50 of CYP9Q2 × Hsp70 divided by LD50 of Empty × Hsp70; for Slope: probit analysis, CYP9Q2 × Hsp70
Outline: as §2

[8] = test system: transgenic Drosophila melanogaster CYP9Q3 × Hsp70; assay: Drosophila diet overlay bioassay, strain expressing honey bee CYP9Q3; format: in vivo; conditions: for LD50 48 h: CYP9Q3 × Hsp70 adults, diet overlay; for RR (resistance ratio): LD50 of CYP9Q3 × Hsp70 divided by LD50 of Empty × Hsp70; for Slope: probit analysis, CYP9Q3 × Hsp70
Outline: as §2

[9] = test system: Apis mellifera worker bees; conditions: honey bee, reported value; cited from earlier work
[10] = target: T1, honey bee CYP9Q3; conditions: BOMFC probe, ref Haas et al. (2021)[33], cited from earlier work
[11] = target: T2, honey bee CYP9Q2; conditions: BOMFC probe, ref Haas et al. (2021)[33], cited from earlier work
[12] = IC50 CYP9Q3, diamides, BOMFC probe 6.5 μM
[13] = highest concentration tested, 100 μM
[14] = IC50 CYP9Q2, diamides, BOMFC probe 15 μM
[15] = IC50 CYP9Q3, fungicides, BOMFC probe
[16] = IC50 CYP9Q2, fungicides, BOMFC probe

Cc1cc(C(F)(C(F)(F)F)C(F)(F)F)ccc1NC(=O)c1cccc(I)c1C(=O)NC(C)(C)CS(C)(=O)=O [Flubendiamide, flubendiamide]
mortality at 48 h ([1]; 100 μg/bee, FLB doses of 100 μg/bee, acute contact): < 5% | effect of propiconazole pretreatment on acute contact toxicity [2]: not influenced | IC50 [3, 12]: > 100 µM | interaction with BOMFC metabolism by CYP9Q3 [3, 13]: did not show any obvious interaction | IC50 [4, 14]: > 100 µM | interaction with BOMFC metabolism by CYP9Q2 [4, 13]: did not show any obvious interaction | IC50 [5]: > 100 µM | inhibition of CYP6AQ1-mediated BOMFC metabolism [5]: did not show any obvious interaction | LD50 48 h [6]: 147 ppm | LD50 48 h [7]: 253 ppm | RR (resistance ratio) [7]: 1.73 | Slope [7]: 4.62 | LD50 48 h [8]: 179 ppm | RR (resistance ratio) [8]: 1.23 | Slope [8]: 6.97

CNC(=O)c1cc(Cl)cc(C)c1NC(=O)c1cc(Br)nn1-c1ncccc1Cl [Chlorantraniliprole]
mortality at 48 h ([1]; 0.2 μg/bee, topical 0.2 μg/bee CPR alone, 48 h): 3.6% | mortality at 48 h ([1]; 2 μg/bee, topical 2 μg/bee CPR alone, 48 h, ± SEM, n = 3): 12% | mortality at 48 h ([1]; topical application of 2 μg/bee and 0.2 μg/bee CPR alone): < 15% | effect of propiconazole pretreatment on acute contact toxicity [2]: significantly increased | IC50 [3, 12]: 17.4 µM | IC50 [4, 14]: 93.4 µM | IC50 [5]: > 100 µM | inhibition of CYP6AQ1-mediated BOMFC metabolism [5]: not inhibited | LD50 48 h [6]: 22.2 ppm | LD50 48 h [7]: 96.2 ppm | RR (resistance ratio) [7]: 4.34 | Slope [7]: 1.74 | LD50 48 h [8]: 155 ppm | RR (resistance ratio) [8]: 6.99 | Slope [8]: 2.86 | LD50 [9]: > 4 μg/bee

O=C(Nc1ccccc1-c1ccc(Cl)cc1)c1cccnc1Cl [Boscalid, boscalid]
IC50 [3, 15]: 4.13 µM | Hill slope CYP9Q3 ([3]; BOMFC probe): −1.05 | IC50 [4, 16]: > 10 µM

CC(C)NC(=O)N1CC(=O)N(c2cc(Cl)cc(Cl)c2)C1=O [Iprodione, iprodione]
IC50 [3, 15]: > 10 µM | IC50 [4, 16]: > 10 µM

CCCC1COC(Cn2cncn2)(c2ccc(Cl)cc2Cl)O1 (centres unmarked) [Propiconazole, propiconazole]
effect on control bees ([2]; propiconazole only, 10 μg/bee, test period 48 h): remained unaffected | Hill slope CYP9Q3 [10]: −1.10 | IC50 ([10]; read-out: IC50 CYP9Q3): 0.072 µM | Hill slope CYP9Q2 [11]: −0.88 | IC50 ([11]; read-out: IC50 CYP9Q2): 0.151 µM

N#Cc1c(Cl)c(Cl)c(Cl)c(C#N)c1Cl [Chlorothalonil, chlorothalonil]
IC50 [3, 15]: > 10 µM | IC50 [4, 16]: > 10 µM

COC(=O)N(OC)c1ccccc1COc1ccn(-c2ccc(Cl)cc2)n1 [Pyraclostrobin, pyraclostrobin]
IC50 [3, 15]: 7.84 µM | Hill slope CYP9Q3 ([3]; BOMFC probe): −0.56 | IC50 [4, 16]: > 10 µM

CC1(C)CCC(Cc2ccc(Cl)cc2)C1(O)Cn1cncn1 (centres unmarked) [Metconazole, metconazole]
IC50 [3, 15]: 0.057 µM | Hill slope CYP9Q3 ([3]; BOMFC probe): −1.03 | IC50 [4, 16]: 0.033 µM | Hill slope CYP9Q2 ([4]; BOMFC probe): −0.6

Cc1cc(C2CC2)nc(Nc2ccccc2)n1 [Cyprodinil]
IC50 [3, 15]: > 10 µM | IC50 [4, 16]: > 10 µM

N#CC(CCc1ccc(Cl)cc1)(Cn1cncn1)c1ccccc1 (centres unmarked) [Fenbuconazole, fenbuconazole]
IC50 [3, 15]: 0.058 µM | Hill slope CYP9Q3 ([3]; BOMFC probe): −0.86 | IC50 [4, 16]: 0.041 µM | Hill slope CYP9Q2 ([4]; BOMFC probe): −0.67

CC1COC(Cn2cncn2)(c2ccc(Oc3ccc(Cl)cc3)cc2Cl)O1 (centres unmarked) [Difenoconazole, difenoconazole]
IC50 [3, 15]: 0.032 µM | IC50 ([3]; IC50 CYP9Q3, lowest IC50 value): ~0.03 µM | Hill slope CYP9Q3 ([3]; BOMFC probe): −1.02 | IC50 [4, 16]: 0.033 µM | IC50 ([4]; IC50 CYP9Q2, lowest IC50 value): ~0.03 µM | Hill slope CYP9Q2 ([4]; BOMFC probe): −0.81
